Assay outcomes from PubChem.
KCC2 mod = KCC2 cotransporter modulators, thallium flux, primary screen, cell-based, HEK293 KCC2, FluoZin-2 fluorescence, MLSMR; Solute carrier family 12 member 5 (Homo sapiens), Q9H2X9; KCC2 cells, thallium flux FluoZin-2 fluorescence; B-score of Tl+ flux slope (higher = more flux/activation; lower = inhibition) at 10 µM; 190,000 tested, 2.2% active; AID 1456, 2008;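 active = thallium flux slope and its plate-corrected score both differing from the plate sample mean at a set confidence after two filtering rounds, in either direction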;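 note: slope of fluorescence scaled to starting intensity during 10 to 20 s after thallium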
Diaphorase inh = diaphorase inhibitors and chemical oxidizers, primary screen, counter-screen for diaphorase-coupled primary assays, biochemical, uHTS, resorufin fluorescence. inhibition, % at 20 µM. 190,000 tested, 0.69% active. diaphorase resazurin-to-resorufin fluorescence, NADH, 16 min; bacterial (C. kluyveri) enzyme, not human;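 active = primary screen inhibition at 20 µM above a set limit, cut at about 50% in these data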;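 note: plate controls were DMSO with full reaction for no effect and wells lacking NADH for full effect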
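System: Diaphorase enzyme from Clostridium kluyveri | Amount: Enzyme working solution with 0.14 U/mL diaphorase | Benchmarks: No-NADH positive control and DMSO neutral control | Signal: Fluorescence of resorufin formed from resazurin, Ex 544/Em 590 nm | Schedule: 16-min room-temperature incubation before reading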
L major viab = Leishmania major promastigote growth inhibition, primary screen. Leishmania major promastigotes, resazurin fluorescence viability. inhibition, % at 10 µM. 200,000 tested, 9% active. AID 1063, 2008; in the data active = inhibition above about 50%;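 note: promastigotes grown with compound for 44 hours at 28 °C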
Diaph act CS = compounds boosting diaphorase resazurin reduction – biochemical, uHTS, resorufin fluorescence, counter-screen for diaphorase-coupled primary assays, primary screen | Diaphorase/resazurin coupled assay, 16 min; hits give high values; 1 = vehicle wells, 0 = NADH-free wells | activation factor at 20 µM | 190,000 tested, 0.005% active | AID 1229, 2008;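 active = diaphorase activity raised at least twofold by the compound at 20 µM; inactive = activation factor below 2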
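Material: purified diaphorase enzyme from Clostridium kluyveri / Medium: HEPES pH 7.4 buffer with MgCl2 and Tween 20 / Schedule: enzyme reaction of 16 min at room temperature / Measured by: resorufin fluorescence, excitation 544 nm, emission 590 nm / Evaluation: rise in resorufin formation, marking diaphorase activation or chemical reduction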
WT yeast gro inh = growth inhibition of WT strain, primary screen, mitochondrial fusion inhibitor project, WT and mutant strains, chemical genetic | mitochondrial fusion phenotypic screen | inhibition, % at 10 µM | 190,000 tested, 2.1% active | AID 1362, 2008; in the data active = inhibition above about 58%; tested in S. cerevisiae
ROMK mod = ROMK potassium channel modulators, primary screen, cell-based, thallium flux, MLSMR library. 130,000 tested, 2% active. ATP-sensitive inward rectifier potassium channel 1 (Homo sapiens), P48048. AID 1918, 2009. Tet-inducible ROMK, thallium flux fluorescence; actives lie on both sides. B-score at 10 µM;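 active = signal ratio slope over the read window, or its plate-corrected B-score, at least 3 SD from the plate mean, either direction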;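 note: B-score of the F/F0 ratio slope over 7 to 12 s after thallium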
Target sequence (P48048 whole entry, looked up): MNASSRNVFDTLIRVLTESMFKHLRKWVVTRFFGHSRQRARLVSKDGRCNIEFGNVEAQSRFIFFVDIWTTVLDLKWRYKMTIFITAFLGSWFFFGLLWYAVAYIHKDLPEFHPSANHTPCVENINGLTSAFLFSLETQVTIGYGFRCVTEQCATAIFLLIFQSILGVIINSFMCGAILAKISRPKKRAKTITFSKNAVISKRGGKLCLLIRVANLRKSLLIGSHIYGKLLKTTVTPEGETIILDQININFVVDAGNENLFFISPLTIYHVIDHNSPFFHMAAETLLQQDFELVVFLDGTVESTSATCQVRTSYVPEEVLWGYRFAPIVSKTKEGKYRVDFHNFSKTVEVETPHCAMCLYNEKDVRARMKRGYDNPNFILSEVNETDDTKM
Numbers without * were called inactive; x = no result shown. The list is not random: actives were taken first. Their share in the collection is about 12%.

SMILES	KCC2 mod	Diaphorase inh	L major viab	Diaph act CS	WT yeast gro inh	ROMK mod
Cc1nn(C(C)(C)C)c(OC(=O)c2ccc3c(c2)OCO3)c1Sc1ccccc1	0.045	14	8	0.9	75*	x
Cc1c(C(=O)NNC(=S)Nc2cccc(Cl)c2)nnn1-c1ccccc1	2.9	9	-5	0.9	-18	0.21
Cn1c(=O)c(/C=C/c2ccccc2)nc2ccccc21	-0.8	16	-4	0.8	-4	x
CCN1C(=O)CCCc2ccccc21	-1.1	7	-5	0.9	-8	1.5
O=S(=O)(NCC(c1cccnc1)N1CCN(c2ccccc2)CC1)c1cccs1 (stereo not drawn)	x	7	89*	0.9	20	0.16
CCOC(=O)c1cnc(C(C)(C)C)[nH]c1=O	1.2	1	-2	1	-34	x
COc1ccc(S(=O)(=O)N2CCCCC2)cc1NC(=S)Nc1ccccc1	-0.2	12	84*	0.9	4	-0.47
Cc1ccc(NC(=S)NCc2ccccn2)cc1	-0.51	9	50*	0.9	6	x
CCN(CC)S(=O)(=O)c1cnccc1N1CCN(c2cccc(Cl)c2)CC1	0.007	17	100*	0.8	58*	0.69
COc1ccc(NC2=NC(=S)N(c3ccccc3C)C23CCCCC3)cc1	89*	13	11	0.9	38	x
CNc1cc(CSC)nc(SCc2ccc(Cl)cc2Cl)n1	0.78	-4	11	1	85*	x
CCCc1nnc(NC(=O)Cn2cnc3ccccc3c2=O)s1	1.3	19	-4	0.8	-3	x
COc1ccc(-c2nncnn2)cc1	0.25	18	97*	0.8	25	x
c1nc2n(n1)C1=C(CCCC1)C1(CCCCC1)N2	1.4	8	31	0.9	6	0.2
COC(=O)c1cc(OC)c(OC)cc1NC(=O)c1ccccc1	-0.81	3	4	1	-4	x
CCC(C)NCCCCOc1ccc(Br)cc1 (stereo not drawn)	0.098	8	94*	0.9	-10	x
COc1c(C(=O)Nc2ccc(Cc3ccncc3)cc2)ccc2ccccc12	-2.9	5	18	1	68*	x
CCOC(=O)c1nc(-c2ccc(OC)c(OC)c2)cnc1C#N	x	-6	-4	1.1	-2	0.71
O=C(Oc1ccc(NC2=NS(=O)(=O)c3ccccc32)cc1)c1cccnc1	-0.41	6	-9	0.9	9	-0.059
N[C@@H](Cc1ccc(O)cc1)c1nnc([C@H](CC(=O)O)NC(=O)C2CCNCC2)o1	1.3	1	2	1	1	x
Nc1n[nH]c(=S)n1/N=C1/C(=O)Nc2ccccc21	-0.62	79*	-6	0.2	-9	-0.15
OC(CNC1CCCC1)COCCOc1ccc(Br)cc1 (stereo not drawn)	-0.1	x	x	x	x	x
COc1ccc(C(=NNc2ccccc2C(=O)O)c2ccc(OC)cc2)cc1	-0.61	26	-7	0.7	82*	0.67
Cc1ccc(C(c2nnnn2C2CCCC2)N2CCN(c3nc4ccccc4s3)CC2)cc1 (stereo not drawn)	-1.5	x	95*	x	x	0.021
Cc1ccccc1/C(N)=N/OC(=O)N1c2ccccc2Sc2ccccc21	x	11	93*	0.9	83*	-1.6
SMILES	KCC2 mod	Diaphorase inh	L major viab	Diaph act CS	WT yeast gro inh	ROMK mod
Cc1ccc2cc(S(=O)(=O)NCCCN3CCOCC3)ccc2c1	0.7	15	93*	0.9	11	-1.6
COc1cccc(OCC(=O)O)c1	-0.049	-3	-7	1	0	0.23
CC(C)C(=O)N(c1cc2sc(=O)oc2c2ccccc12)S(=O)(=O)c1cccs1	x	61*	50*	0.4	92*	0.6
Cc1ccccc1CCN(C(=O)CN1C(=O)c2ccccc2S1(=O)=O)C(C(=O)NCC1CCCO1)c1ccncc1 (stereo not drawn)	1.2	19	60*	0.8	-26	0.096
Cc1cc(C)cc(OCC(O)CN2CCN(Cc3ccc4c(c3)OCO4)CC2)c1 (stereo not drawn)	-0.56	-5	90*	1	12	-1.4
COc1ccc(Cl)cc1N1C(=N)SCC1=O	1.6	16	15	0.8	7	-0.049
COc1ccc(C(C)(C)C)cc1NC(=O)c1cncc(Br)c1	-0.61	13	-3	0.9	76*	x
Nc1[nH][nH]c(=O)c1N=Nc1cccc(Cl)c1	x	11	-9	0.9	-8	x
O=C(NCc1cccc(Cl)c1)c1ccco1	x	2	-2	1	0	0.55
O=C(/C=C1\NC2(CCCC2)Cc2ccccc21)C(=O)N/N=C/c1ccccc1O	0.1	17	99*	0.8	-9	x
CN(CC1COc2ccccc2O1)C(=S)Nc1ccccc1 (stereo not drawn)	-0.74	x	9	x	x	x
COc1ccccc1Nc1nnc(SCc2nnc(-c3cc(OC)c(OC)c(OC)c3)o2)s1	-1.8	50*	21	0.5	19	-0.83
COc1ccc2c(c1)c1nc3ccccc3nc1n2CCCN1C(=O)c2ccccc2C1=O	-0.26	7	-4	0.9	-8	x
Cc1ccccc1-c1nnn(CC(=O)N2CCN(S(=O)(=O)c3ccc(Cl)cc3)CC2)n1	-0.3	11	53*	0.9	-3	0.063
Cc1ccc2cccc(Oc3ncnc4scc(-c5ccc(Cl)cc5)c34)c2n1	-0.2	16	35	0.8	37	x
COc1ccc(-c2cc(C(=O)N/N=C/c3ccc4c(c3)OCO4)c3ccccc3n2)c(OC)c1	x	30	77*	0.7	9	x
COc1ccc(CC2(CO)CCN(C(C)COc3ccccc3)CC2)cc1 (stereo not drawn)	0.33	x	79*	x	-7	x
CCCOc1ccc(Cc2c(Cl)nc(SC)nc2N(C)C)cc1	0.13	5	8	0.9	64*	x
c1ccc(-c2nc(N3CCCCCC3)nc(-n3ccnc3)n2)cc1	-0.027	3	96*	1	17	-0.71
Nc1nc2n(n1)C(c1cccc(Br)c1)CC(c1ccccc1)N2 (stereo not drawn)	-0.56	18	78*	0.8	-5	x
